Test results from ChEMBL document CHEMBL1781979, “The discovery of novel calcium sensing receptor negative allosteric modulators” (Bioorg Med Chem Lett, 2009).
Active and inactive are the calls of the source. The calls are words filed in the database; no cut-off is given here.

Key:
[1] = biological target: T1, Extracellular calcium-sensing receptor (Homo sapiens, UniProt P41180); assay: Negative allosteric modulator activity at human recombinant calcium sensing receptor expressed in HEK cells; assay type: functional, cell-based, HEK293
T1 sequence (P41180 whole entry): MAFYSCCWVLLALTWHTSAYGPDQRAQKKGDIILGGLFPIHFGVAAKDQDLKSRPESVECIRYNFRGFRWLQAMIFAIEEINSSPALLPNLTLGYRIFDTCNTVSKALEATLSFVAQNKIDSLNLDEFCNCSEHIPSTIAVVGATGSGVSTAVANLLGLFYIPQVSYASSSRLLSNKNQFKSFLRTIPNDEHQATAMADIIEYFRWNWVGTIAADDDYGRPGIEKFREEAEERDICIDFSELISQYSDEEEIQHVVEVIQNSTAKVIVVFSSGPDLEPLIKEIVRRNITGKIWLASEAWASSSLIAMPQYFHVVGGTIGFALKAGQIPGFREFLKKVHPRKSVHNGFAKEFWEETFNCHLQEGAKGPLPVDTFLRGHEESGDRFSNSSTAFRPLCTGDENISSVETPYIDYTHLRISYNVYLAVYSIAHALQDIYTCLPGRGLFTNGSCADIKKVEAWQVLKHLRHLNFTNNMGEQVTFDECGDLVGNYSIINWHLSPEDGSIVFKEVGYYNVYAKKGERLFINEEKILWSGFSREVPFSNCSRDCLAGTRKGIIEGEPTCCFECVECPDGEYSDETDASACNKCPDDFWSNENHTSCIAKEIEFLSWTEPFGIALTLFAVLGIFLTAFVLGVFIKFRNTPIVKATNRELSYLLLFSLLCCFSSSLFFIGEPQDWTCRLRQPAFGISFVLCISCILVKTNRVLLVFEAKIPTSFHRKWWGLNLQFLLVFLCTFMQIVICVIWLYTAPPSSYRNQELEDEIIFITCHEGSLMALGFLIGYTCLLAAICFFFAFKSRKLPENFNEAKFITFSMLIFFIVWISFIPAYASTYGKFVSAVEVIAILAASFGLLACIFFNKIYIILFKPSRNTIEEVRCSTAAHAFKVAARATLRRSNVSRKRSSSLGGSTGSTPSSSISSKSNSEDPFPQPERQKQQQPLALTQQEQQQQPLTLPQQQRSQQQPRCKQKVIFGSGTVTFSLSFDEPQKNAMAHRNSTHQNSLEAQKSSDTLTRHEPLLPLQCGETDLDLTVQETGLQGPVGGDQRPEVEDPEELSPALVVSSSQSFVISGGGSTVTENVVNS
Outline: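 Human recombinant CaSR expressed in HEK cells; potency from n = 3 determinations.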

[2] = Intrinsic clearance in human liver microsomes assessed per mg of protein; assay type: ADME, Microsome
Outline: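 Stability in human liver microsomes reported as intrinsic clearance, µL/min/mg microsomal protein.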

[3] = Intrinsic clearance in rat liver microsomes assessed per mg of protein; assay type: ADME, Microsome
Outline: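 Rat liver microsomes; stability expressed as intrinsic clearance in µL/min/mg of microsomal protein.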

[4] = Lipophilicity, log D of the compound; assay type: physicochemical; settings: octanol/water
[5] = Half life in Sprague-Dawley rat at 1 mg/kg, iv; assay type: ADME, organism-based; set-up: dose 1 mg/kg, route intravenous; settings: in vivo
Outline: (§1)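 Intravenous dosing at 1 mg/kg to rats; volume of distribution, plasma clearance (mL/min/kg) and half-life derived from the iv plasma profile.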

[6] = Volume of distribution in Sprague-Dawley rat at 1 mg/kg, iv; assay type: ADME, organism-based; set-up: dose 1 mg/kg, route intravenous; settings: in vivo; outline: as §1
[7] = Oral bioavailability in Sprague-Dawley rat; assay type: ADME, organism-based; settings: in vivo
[8] = system: Rattus norvegicus; assay: Clearance in Sprague-Dawley rat at 1 mg/kg, iv; settings: in vivo
[9] = Clearance in Sprague-Dawley rat at 1 mg/kg, iv; assay type: ADME, organism-based; set-up: dose 1 mg/kg, route intravenous; settings: in vivo; outline: as §1
[10] = system: Rattus norvegicus; assay: Increase in PTH (1-84) release response in Sprague-Dawley rat at 10 mg/kg, po by PTH ELISA; assay type: functional, organism-based; set-up: dose 10 mg/kg
[11] = biological target: hERG (KCNH2) (Homo sapiens, UniProt Q12809); assay: Inhibition of human ERG at 10 uM by whole cell voltage clamp technique
Chain of hERG (KCNH2) (Q12809 whole entry): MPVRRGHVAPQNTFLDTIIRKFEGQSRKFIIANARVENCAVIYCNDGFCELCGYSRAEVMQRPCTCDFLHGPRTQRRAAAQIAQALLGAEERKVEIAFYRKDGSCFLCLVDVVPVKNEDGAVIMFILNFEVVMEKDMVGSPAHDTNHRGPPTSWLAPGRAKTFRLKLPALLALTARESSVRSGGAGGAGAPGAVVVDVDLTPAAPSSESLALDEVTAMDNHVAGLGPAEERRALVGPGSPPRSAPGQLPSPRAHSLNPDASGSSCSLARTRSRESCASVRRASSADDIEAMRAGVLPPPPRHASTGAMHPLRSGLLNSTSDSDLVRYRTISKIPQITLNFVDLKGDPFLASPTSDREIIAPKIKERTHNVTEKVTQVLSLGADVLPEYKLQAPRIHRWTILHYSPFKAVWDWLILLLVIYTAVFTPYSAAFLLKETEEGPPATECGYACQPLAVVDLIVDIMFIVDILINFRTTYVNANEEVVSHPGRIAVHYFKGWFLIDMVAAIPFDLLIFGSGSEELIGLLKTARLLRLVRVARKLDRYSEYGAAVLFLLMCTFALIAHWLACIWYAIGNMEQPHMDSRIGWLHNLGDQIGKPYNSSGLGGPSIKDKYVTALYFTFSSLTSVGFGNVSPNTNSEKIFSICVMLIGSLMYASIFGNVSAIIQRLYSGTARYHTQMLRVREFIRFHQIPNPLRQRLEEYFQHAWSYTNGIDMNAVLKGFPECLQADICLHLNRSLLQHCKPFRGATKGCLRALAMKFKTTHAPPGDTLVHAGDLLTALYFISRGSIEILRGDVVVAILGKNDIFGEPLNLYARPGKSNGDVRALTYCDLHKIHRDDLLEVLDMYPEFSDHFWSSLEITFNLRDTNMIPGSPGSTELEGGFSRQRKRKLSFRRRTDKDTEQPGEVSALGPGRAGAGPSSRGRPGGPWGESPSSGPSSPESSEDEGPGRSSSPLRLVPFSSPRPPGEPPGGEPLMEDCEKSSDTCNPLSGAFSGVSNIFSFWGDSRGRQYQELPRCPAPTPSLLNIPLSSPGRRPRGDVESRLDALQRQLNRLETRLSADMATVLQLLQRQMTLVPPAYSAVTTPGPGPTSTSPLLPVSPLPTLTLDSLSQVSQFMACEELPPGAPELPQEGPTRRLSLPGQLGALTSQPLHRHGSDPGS

[12] = Oral bioavailability in Sprague-Dawley rat at 10 mg/kg; assay type: ADME, organism-based; settings: in vivo
Outline: (§2)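 Oral dosing at 10 mg/kg to rats; total plasma Cmax and oral bioavailability determined from plasma exposure, alongside the 1 mg/kg iv leg.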

[13] = system: Rattus norvegicus; assay: Toxicity in Sprague-Dawley rat assessed as incidence of adverse effect at 500 mg/kg in 4 day drug toleration study; assay type: organism-based; set-up: dose 500 mg/kg; settings: in vivo, 96 h
Outline: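 Rats given 500 mg/kg over a 4 day toleration study, monitored for adverse effects.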

[14] = Cmax in Sprague-Dawley rat at 10 mg/kg, po; assay type: ADME, organism-based; set-up: dose 10 mg/kg, route oral; settings: in vivo; outline: as §2
[15] = Inhibition of cytochrome P450; assay type: ADME
[16] = biological target: Extracellular calcium-sensing receptor (Homo sapiens) (UniProt P41180); assay: Negative allosteric modulator activity at human calcium sensing receptor expressed in HEK cells

| IC50 [1] [nM] | microsomal CLint [2] [µL/min/mg] | microsomal CLint [3] [µL/min/mg] | logD [4] | Compound | other results |
| --- | --- | --- | --- | --- | --- |
| 23 | 157 | > 100 |  | CC(C)(Cc1ccc2ccccc2c1)NC[C@@H](O)COc1cccc(Cl)c1C#N |  |
| 56 | 19 | 35 | 2.6 | CC(C)(CC1Cc2ccccc2C1)NC[C@@H](O)COc1cc(C2CC3CC2C2C(C(=O)O)C32)cc(F)c1F (mixture of isomers) |  |
| 900 | 15 | 50 |  | CC(C)(CC1Cc2ccccc2C1)NC[C@@H](O)COc1cccc(C2CC3CC2C2C(C(=O)O)C32)c1 (mixture of isomers) |  |
| 6 | 17 | 25 | 2 | CC(C)(CC1Cc2ccccc2C1)NC[C@@H](O)COc1cc(C2CC3CC2C2C(C(=O)O)C32)ccc1C#N (mixture of isomers) | half-life [5]: 1.5 h; Vd [6]: 5 L/kg; bioavailability [7]: < 10%; CL [8]: 83 mL/min/kg; clearance [9]: 70 mL/min/kg |
| 3500 | 23 | 38 |  | Cc1ccc(CC(C)(C)NC[C@@H](O)COc2cccc(C3CC4CC3C3C(C(=O)O)C43)c2)cc1F (mixture of isomers) |  |
| 300 | 20 |  |  | Cc1ccc(CC(C)(C)NC[C@@H](O)COc2cc(C3CC4CC3C3C(C(=O)O)C43)ccc2F)cc1F (mixture of isomers) |  |
| 23 | 15 | 27 | 2.3 | Cc1ccc(CC(C)(C)NC[C@@H](O)COc2cc(C3CC4CC3C3C(C(=O)O)C43)ccc2C#N)cc1F (mixture of isomers) | half-life [5]: 1.5 h; Vd [6]: 5 L/kg; bioavailability [7]: < 10%; CL [8]: 83 mL/min/kg; clearance [9]: 70 mL/min/kg |
| 350 | 9 | < 10 |  | CC(C)(CN1Cc2ccccc2C1=O)NC[C@@H](O)COc1cc(C2CC3CC2C2C(C(=O)O)C32)ccc1C#N (mixture of isomers) |  |
| 25 | 35 | 45 | 2.4 | Cc1ccc(CC(C)(C)NC[C@@H](O)CO[C@H](C)c2ccccc2C2CC3CC2C2C(C(=O)O)C32)cc1F (mixture of isomers) | Activity [10]: Active; inhibition at 10 µM [11]: < 10%; bioavailability [12]: > 60%; Activity [13]: Non-toxic; Cmax [14]: 1000 nM; inhibition (INH) [15]: Not Active |
| 50 | 16 | 14 | 2.8 | C[C@@H](OC[C@H](O)CNC(C)(C)Cc1ccc(Cl)cc1F)c1ccccc1C1CC2CC1C1C(C(=O)O)C21 (mixture of isomers) |  |
| 18 | 33 |  | 2.6 | Cc1ccc(CC(C)(C)NC[C@@H](O)CO[C@H](C)c2ccccc2C2CC3CC2C2C(C(=O)O)C32)cc1Cl (mixture of isomers) |  |
| 3500 | 23 | 38 |  | C[C@@H](OC[C@H](O)CNC(C)(C)CC1Cc2ccccc2C1)c1ccccc1C1CC2CC1C1C(C(=O)O)C21 (mixture of isomers) |  |
| 146 | < 8 | 90 | 1.5 | CC(C)(CC1Cc2ccccc2C1)NC[C@@H](O)COc1cc(CCC(=O)O)cc(F)c1F [RONACALERET] | IC50 [16]: 320 nM; Activity [10]: inactive; inhibition at 10 µM [11]: < 10%; bioavailability [12]: 12%; Cmax [14]: 300 nM |
